According to ChEMBL document CHEMBL5344483, “Design and synthesis of novel chloropyridazine hybrids as promising anticancer agents acting by apoptosis induction and PARP-1 inhibition through a molecular hybridization strategy” (RSC Med Chem, 2024):
The source made the active and inactive calls. The rule behind the calls is not given here.

Legend:
[1] = tested on: FaDu; test: Cytotoxicity against human FaDu cells by SRB assay; type: functional, cell-based
Procedure, shortened: (§1)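 Cells seeded at 3×10^3 per well and allowed to attach for 24 h. Exposed to […], 12.5, 25 and 50 µg/mL for 48 h, triplicate wells per concentration, with a 1% v/v DMSO vehicle. Fixed in 20% TCA, stained with 0.4% SRB, and OD read at 570 nm. IC50 from sigmoidal dose-response fit of survival fraction (treated/control OD).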

[2] = tested on: HNO 97 cell line; test: Induction of apoptosis in human HNO97 cells assessed as measuring fold decrease in Bcl-2 protein expression level by sandwiched immunoassay relative to control; type: functional
Procedure, shortened: (§2)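 Sandwich ELISA on antibody-precoated wells. Sample incubated 1 h at 37 °C, then biotin-conjugated detection antibody 1 h at 37 °C, then avidin-HRP 30 min at 37 °C, with washes between steps. TMB substrate 10–20 min at 37 °C in the dark, stopped with sulphuric acid, read at 450 nm. Duplicate readings, zero-standard subtracted, quantified against a 7-point standard curve.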

[3] = tested on: SK-BR-3; test: Anticancer activity against human SK-BR-3 cells assessed as growth inhibition at 100 microg/mL by SRB assay relative to control; type: functional; conditions: read-out: GI
Procedure, shortened: (§3)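 Cells seeded at 3×10^3 per well and allowed to attach for 24 h. Treated with 100 µg/mL compound for 48 h, triplicate wells, with a 1% v/v DMSO vehicle control. Fixed in 20% TCA, stained with 0.4% SRB, and OD read at 570 nm. Survival fraction is treated OD/control OD.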

[4] = tested on: NCI-H460; test: Anticancer activity against human NCI-H460 cells assessed as growth inhibition at 100 microg/mL by SRB assay relative to control; type: functional; conditions: read-out: GI; procedure, shortened: as §3
[5] = tested on: MDA-MB-231; test: Antiproliferative activity against human MDA-MB-231 cells assessed as reduction in cell growth by coomassie Brilliant Blue staining based analysis; type: functional
[6] = tested on: HeLa; test: Anticancer activity against human HeLa cells assessed as growth inhibition at 100 microg/mL by SRB assay relative to control; type: functional; conditions: read-out: GI; procedure, shortened: as §3
[7] = tested on: HNO 97 cell line; test: Induction of cell cycle arrest in human HNO97 cells assessed as cell population at G0-G1 phase by flow cytometry (reference value: 63.31%); type: functional
[8] = tested on: FaDu; test: Anticancer activity against human FaDu cells assessed as growth inhibition at 100 microg/mL by SRB assay relative to control; type: functional; conditions: read-out: GI; procedure, shortened: as §3
[9] = tested on: HNO 97 cell line; test: Induction of apoptosis in human HNO97 cells assessed as measuring fold decrease in CK 18 protein expression level by sandwiched immunoassay relative to control; type: functional; procedure, shortened: as §2
[10] = target: Poly [ADP-ribose] polymerase 1 (Homo sapiens, UniProt P09874); test: Inhibition of human PARP-1 in MDA-MB-231 cells assessed as accumulation of cleaved PARP-1 by immunoblot analysis; type: cell-based
Sequence of Poly [ADP-ribose] polymerase 1 (P09874 whole entry): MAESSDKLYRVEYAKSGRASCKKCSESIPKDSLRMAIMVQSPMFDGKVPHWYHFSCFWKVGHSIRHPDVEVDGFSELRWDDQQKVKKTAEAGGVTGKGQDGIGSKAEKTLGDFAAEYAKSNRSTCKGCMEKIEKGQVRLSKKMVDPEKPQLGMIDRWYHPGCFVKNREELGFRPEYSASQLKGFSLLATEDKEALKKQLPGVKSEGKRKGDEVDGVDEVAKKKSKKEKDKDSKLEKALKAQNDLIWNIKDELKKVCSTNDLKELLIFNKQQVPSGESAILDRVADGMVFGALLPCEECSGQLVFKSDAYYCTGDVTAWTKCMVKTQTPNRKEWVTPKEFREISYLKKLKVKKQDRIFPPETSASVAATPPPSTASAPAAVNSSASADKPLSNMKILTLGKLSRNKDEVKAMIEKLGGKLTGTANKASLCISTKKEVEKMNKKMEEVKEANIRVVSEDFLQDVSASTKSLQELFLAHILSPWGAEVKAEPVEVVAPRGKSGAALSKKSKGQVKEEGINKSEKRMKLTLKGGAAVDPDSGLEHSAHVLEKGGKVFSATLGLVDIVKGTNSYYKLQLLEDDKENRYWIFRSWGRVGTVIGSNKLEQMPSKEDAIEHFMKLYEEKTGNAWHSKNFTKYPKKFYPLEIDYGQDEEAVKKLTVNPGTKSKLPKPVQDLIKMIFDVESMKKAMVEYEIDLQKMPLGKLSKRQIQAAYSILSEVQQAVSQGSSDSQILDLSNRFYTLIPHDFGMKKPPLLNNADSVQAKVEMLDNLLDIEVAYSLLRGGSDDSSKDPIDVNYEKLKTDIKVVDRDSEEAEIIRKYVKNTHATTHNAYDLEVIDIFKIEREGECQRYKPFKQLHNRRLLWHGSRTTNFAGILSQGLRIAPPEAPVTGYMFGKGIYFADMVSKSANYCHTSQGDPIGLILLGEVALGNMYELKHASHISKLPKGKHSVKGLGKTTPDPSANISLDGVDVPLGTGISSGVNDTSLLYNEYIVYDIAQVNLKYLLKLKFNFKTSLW
Procedure, shortened: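 Drug-treated cells lysed and protein measured by BCA. Lysate (30 µg) separated by SDS-PAGE and transferred to PVDF. Probed with anti-PARP1 primary antibody (1:1000), then HRP-conjugated secondary (1:10,000), with alpha-tubulin as loading probe. Detected by ECL. Blots representative of at least three independent experiments.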

[11] = tested on: MCF7; test: Anticancer activity against human MCF7 cells assessed as growth inhibition at 100 microg/mL by SRB assay relative to control; type: functional; conditions: read-out: GI; procedure, shortened: as §3
[12] = tested on: HCT-116; test: Anticancer activity against human HCT-116 cells assessed as growth inhibition at 100 microg/mL by SRB assay relative to control; type: functional; conditions: read-out: GI; procedure, shortened: as §3
[13] = tested on: HNO 97 cell line; test: Induction of apoptosis in human HNO97 cells assessed as measuring fold increase in caspase-6 protein expression level by sandwiched immunoassay relative to control; type: functional; procedure, shortened: as §2
[14] = tested on: HNO 97 cell line; test: Cytotoxicity against human HNO97 cells by SRB assay; type: functional, cell-based; procedure, shortened: as §1
[15] = tested on: A-375; test: Anticancer activity against human A-375 cells assessed as growth inhibition at 100 microg/mL by SRB assay relative to control; type: functional; conditions: read-out: GI; procedure, shortened: as §3
[16] = tested on: HNO 97 cell line; test: Induction of cell cycle arrest in human HNO97 cells assessed as cell population at S phase by flow cytometry (reference value: 34.27%); type: functional
[17] = tested on: HNO 97 cell line; test: Induction of apoptosis in human HNO97 cells assessed as measuring fold increase in caspase-3 protein expression level by sandwiched immunoassay relative to control; type: functional; procedure, shortened: as §2
[18] = Cytotoxicity against human HSF (VGS) cells assessed as growth inhibition at 100 microg/mL by SRB assay relative to control; type: toxicity, cell-based; conditions: at 100 µg/mL, read-out: GI
[19] = tested on: HNO 97 cell line; test: Anticancer activity against human HNO97 cells assessed as growth inhibition at 100 microg/mL by SRB assay relative to control; type: functional; conditions: read-out: GI; procedure, shortened: as §3
[20] = tested on: HNO 97 cell line; test: Induction of apoptosis in human HNO97 cells assessed as measuring fold increase in p53 protein expression level by sandwiched immunoassay relative to control; type: functional; procedure, shortened: as §2
[21] = tested on: MDA-MB-468; test: Anticancer activity against human MDA-MB-468 cells assessed as growth inhibition at 100 microg/mL by SRB assay relative to control; type: functional; conditions: read-out: GI; procedure, shortened: as §3
[22] = tested on: MDA-MB-468; test: Cytotoxicity against human MDA-MB-468 cells by SRB assay; type: functional, cell-based; procedure, shortened: as §1
[23] = tested on: A549; test: Anticancer activity against human A549 cells assessed as growth inhibition at 100 microg/mL by SRB assay relative to control; type: functional; conditions: read-out: GI; procedure, shortened: as §3
[24] = tested on: HNO 97 cell line; test: Induction of cell cycle arrest in human HNO97 cells assessed as cell population at G2-M phase by flow cytometry (reference value: 2.42%); type: functional
[25] = tested on: Huh-7; test: Anticancer activity against human Huh-7 cells assessed as growth inhibition at 100 microg/mL by SRB assay relative to control; type: functional; conditions: read-out: GI; procedure, shortened: as §3
[26] = tested on: HNO 97 cell line; test: Induction of apoptosis in human HNO97 cells assessed as measuring fold increase in Bax protein expression level by sandwiched immunoassay relative to control; type: functional; procedure, shortened: as §2

Structure (SMILES)	fold change (FC) [2]	inhibition of growth at 100 µg/mL [3] [%]	inhibition of growth at 100 µg/mL [4] [%]	Activity [5]	inhibition of growth at 100 µg/mL [6] [%]	inhibition of growth at 100 µg/mL [8] [%]	fold change (FC) [9]	inhibition of growth at 100 µg/mL [11] [%]	inhibition of growth at 100 µg/mL [12] [%]	fold change (FC) [13]	IC50 [14] [µM]	inhibition of growth at 100 µg/mL [15] [%]	fold change (FC) [17]	inhibition at 100 microg/mL [18] [%]	inhibition of growth at 100 µg/mL [19] [%]	fold change (FC) [20]	inhibition of growth at 100 µg/mL [21] [%]	IC50 [22] [µM]	inhibition of growth at 100 µg/mL [23] [%]	inhibition of growth at 100 µg/mL [25] [%]	further results
Nc1ccc(C(=O)/C=C/c2ccc(Oc3ccc(Cl)nn3)cc2)cc1	0.59	77.5	61.3	Active	82.3	86.7	0.54	67.9	66.9	9.76	12.2	56.1	7.55	68.1	89.1	3.9	95	11.4	66.5	73.9	IC50 [1]: 27 µM; Activity [7]: 83.28%; inhibition [10]: Active; Activity [16]: 15.66%; Activity [24]: 1.05%; fold change (FC) [26]: 14.9
O=C(/C=C/c1ccc(Oc2ccc(Cl)nn2)cc1)c1ccc(OCc2ccc(Cl)cc2Cl)cc1	0.66	60.9	52.4	Active	55	81.6	0.5	54.4	75.1	9.79	11.1	70.5	8.7	50.7	83.3	5.75	84.2	21.5	65	67.8	IC50 [1]: 60.6 µM; Activity [7]: 66.3%; Activity [16]: 25.13%; Activity [24]: 8.57%; fold change (FC) [26]: 11.54
CC(=O)Nc1cccc(C(=O)/C=C/c2ccc(Oc3ccc(Cl)nn3)cc2)c1	0.65	55.5	69.6	Active	73.9	66.3	0.43	68.7	77.8	10.49	13	73	9.44	70	83.7	7.01	91.1	30.1	71.5	70.8	inhibition [10]: Active; fold change (FC) [26]: 18.26
